Measurements from ChEMBL document CHEMBL4400535, “Experience-based discovery (EBD) of aryl hydrazines as new scaffolds for the development of LSD1/KDM1A inhibitors” (Eur J Med Chem, 2019).
Calls of active or inactive are those of the source. No cut-off for these calls is given here.

Key:
[1] = test system: A549; assay: Up regulation of claudin-1 levels in human A549 cells up to 6 uM after 96 hrs by Western blot analysis; assay type: functional, cell-based
Outline: (§1)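 A549 cells treated with 0, 1 or 6 µM for 96 h, harvested with trypsin and lysed in RIPA buffer (pH 7.5) with protease inhibitors. 40 lg protein/lane on SDS-PAGE, transferred to PVDF, probed overnight with specific primary antibodies. ECL detection, quantified against GAPDH loading control. At least three experiments, mean ± SD.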

[2] = test system: A549; assay: Down regulation of slug levels in human A549 cells up to 6 uM after 96 hrs by Western blot analysis; assay type: functional, cell-based; outline: as §1
[3] = test system: A549; assay: Effect on LSD1 expression in human A549 cells up to 6 uM after 96 hrs by Western blot analysis; assay type: functional, cell-based; outline: as §1
[4] = molecular target: T1, Lysine-specific histone demethylase 1A (Homo sapiens, UniProt O60341); assay: Inhibition of LSD1 in human A549 cells assessed as accumulation of H3K9me2 after 96 hrs by Western blot analysis; assay type: cell-based
Outline: (§2)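 A549 cells were treated with 0, 1 and 6 µM for 96 h, then lysed in RIPA buffer (50 mM Tris-HCl pH 7.5) with protease inhibitors. Lysates went through SDS-PAGE, PVDF transfer and probing for the histone mark, with ECL detection. Bands were quantified against total H3. Run at least three times; mean ± SD.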

[5] = molecular target: T1, Lysine-specific histone demethylase 1A; assay: Inhibition of LSD1 in human A549 cells assessed as accumulation of H3K4me1 up to 6 uM after 96 hrs by Western blot analysis; assay type: cell-based
Outline: (§3)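 A549 cells exposed to 0, 1 or 6 µM for 96 h, lysed in RIPA buffer (pH 7.5) with protease inhibitors. Lysates (40 µg/lane) resolved by 10% or 12% SDS-PAGE and immunoblotted for H3K4me1/2 and H3K9me1/2. ECL read-out, quantified against total histone H3 loading control. At least three experiments, mean ± SD.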

[6] = test system: A549; assay: Up regulation of E-cadherin levels in human A549 cells up to 6 uM after 96 hrs by Western blot analysis; assay type: functional, cell-based; outline: as §1
[7] = test system: A549; assay: Down regulation of snail levels in human A549 cells up to 6 uM after 96 hrs by Western blot analysis; assay type: functional, cell-based; outline: as §1
[8] = molecular target: T1, Lysine-specific histone demethylase 1A; assay: Inhibition of LSD1 in human A549 cells assessed as accumulation of H3K4me2 after 96 hrs by Western blot analysis; assay type: cell-based; outline: as §2
[9] = test system: A549; assay: Antimigratory activity against human A549 cells at 6 uM after 48 hrs by wound healing assay; assay type: functional, cell-based
Outline: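 Scratch wound assay in A549 monolayers: cells seeded at 1 × 10⁴ per well, incubated 24 h, then scratched with a pipette tip. Cultured 48 h in fresh medium with 1% FBS and varying compound concentrations, then photographed under an inverted microscope. At least three independent experiments, mean ± SD.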

[10] = molecular target: T1, Lysine-specific histone demethylase 1A; assay: Inhibition of LSD1 in human A549 cells assessed as accumulation of H3K9me2 up to 6 uM after 96 hrs by Western blot analysis; assay type: cell-based; outline: as §3
[11] = molecular target: T1, Lysine-specific histone demethylase 1A; assay: Inhibition of LSD1 in human A549 cells assessed as accumulation of H3K4me2 up to 6 uM after 96 hrs by Western blot analysis; assay type: cell-based; outline: as §3
[12] = molecular target: T1, Lysine-specific histone demethylase 1A; assay: Inhibition of LSD1 in human A549 cells assessed as accumulation of H3K9me1 up to 6 uM after 96 hrs by Western blot analysis; assay type: cell-based; outline: as §3
[13] = molecular target: T1, Lysine-specific histone demethylase 1A; assay: Inhibition of LSD1 in human A549 cells assessed as accumulation of H3K4me1 after 96 hrs by Western blot analysis; assay type: cell-based; outline: as §2
[14] = test system: A549; assay: Down regulation of N-cadherin levels in human A549 cells up to 6 uM after 96 hrs by Western blot analysis; assay type: functional, cell-based; outline: as §1
[15] = molecular target: T1, Lysine-specific histone demethylase 1A; assay: Inhibition of recombinant LSD1 (unknown origin) using H3K4me2 as substrate by fluorescence assay
[16] = molecular target: T2, MAO-A (Homo sapiens, UniProt P21397); assay: Inhibition of MAO-A (unknown origin) at 10 uM relative to control
T2 sequence (P21397 whole entry): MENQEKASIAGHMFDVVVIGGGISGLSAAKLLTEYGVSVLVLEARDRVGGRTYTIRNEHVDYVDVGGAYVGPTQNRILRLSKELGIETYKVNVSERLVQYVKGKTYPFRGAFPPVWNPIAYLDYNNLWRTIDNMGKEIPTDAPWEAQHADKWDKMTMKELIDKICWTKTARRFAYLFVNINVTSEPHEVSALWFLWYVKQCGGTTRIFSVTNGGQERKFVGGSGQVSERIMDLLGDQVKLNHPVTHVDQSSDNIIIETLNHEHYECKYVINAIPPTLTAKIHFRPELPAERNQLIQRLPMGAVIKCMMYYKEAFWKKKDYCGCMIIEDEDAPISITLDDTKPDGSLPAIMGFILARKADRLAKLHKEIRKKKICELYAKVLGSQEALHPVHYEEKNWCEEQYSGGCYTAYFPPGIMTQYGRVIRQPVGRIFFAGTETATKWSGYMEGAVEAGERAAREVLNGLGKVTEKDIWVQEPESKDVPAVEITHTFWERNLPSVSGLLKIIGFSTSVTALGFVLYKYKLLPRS

[17] = molecular target: T1, Lysine-specific histone demethylase 1A; assay: Inhibition of LSD1 in human A549 cells assessed as accumulation of H3K9me1 after 96 hrs by Western blot analysis; assay type: cell-based; outline: as §2
[18] = molecular target: T1, Lysine-specific histone demethylase 1A; assay: Binding affinity to LSD1 in human A549 cells assessed as thermal stability by measuring temperature at 10 uM after 1 hr by thermal shift assay; assay type: cell-based
Outline: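 CETSA: A549 cells (5 × 10⁵ per sample) were exposed 1 h to 10 µM compound or DMSO, washed in PBS, and resuspended in PBS with protease inhibitor. Samples were heated 3 min at the indicated temperatures (e.g. 46, 49, 52 °C), then freeze-thawed three times in liquid nitrogen. Soluble LSD1 was measured by western blot with a GAPDH control; three independent experiments.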

[19] = molecular target: T2, MAO-A; assay: Inhibition of MAO-A (unknown origin) at 1 uM relative to control
[20] = molecular target: T3, MAO-B (Homo sapiens, UniProt P27338); assay: Inhibition of MAO-B (unknown origin) at 1 uM relative to control
T3 sequence (P27338 whole entry): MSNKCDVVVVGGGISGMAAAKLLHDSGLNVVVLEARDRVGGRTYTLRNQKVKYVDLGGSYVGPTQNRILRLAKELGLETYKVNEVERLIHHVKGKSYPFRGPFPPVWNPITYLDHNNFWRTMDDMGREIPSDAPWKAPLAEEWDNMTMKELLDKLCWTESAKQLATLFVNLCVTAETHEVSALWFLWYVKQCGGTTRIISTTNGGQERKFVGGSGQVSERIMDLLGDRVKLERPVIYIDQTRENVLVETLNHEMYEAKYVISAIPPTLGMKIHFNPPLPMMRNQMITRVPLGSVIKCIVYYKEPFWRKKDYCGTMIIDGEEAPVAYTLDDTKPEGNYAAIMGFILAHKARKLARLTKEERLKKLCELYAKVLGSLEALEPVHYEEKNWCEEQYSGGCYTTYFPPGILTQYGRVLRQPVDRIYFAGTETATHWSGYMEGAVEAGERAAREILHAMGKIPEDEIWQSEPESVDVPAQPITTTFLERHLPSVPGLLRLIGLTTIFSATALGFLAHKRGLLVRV

[21] = molecular target: T3, MAO-B; assay: Inhibition of MAO-B (unknown origin) at 10 uM relative to control
[22] = molecular target: T1, Lysine-specific histone demethylase 1A; assay: Inhibition of H3K4me2 binding to LSD1 in human A549 cells up to 6 uM after 96 hrs by immunoprecipitation assay; assay type: cell-based
Outline: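 Co-IP: A549 cells were treated with 0 or 6 µM for 96 h, trypsinised, and lysed in IP lysis/wash buffer with protease inhibitors. LSD1 antibody was used as bait, and H3K4me2 bound to LSD1 was detected. Total cell lysate was blotted alongside with a GAPDH loading control.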

[23] = test system: GES1; assay: Cytotoxicity against human GES-1 cells assessed as decrease in cell viability after 96 hrs by MTT assay; assay type: cell-based; details: GES1, 96 h
Outline: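 GES-1 cells were grown in RPMI-1640 with 10% FBS at 37 °C and 5% CO₂. They were seeded at 3 × 10³ per well, left overnight, then given graded concentrations for 4 days (0.1% DMSO vehicle). MTT was added for 4 h at 37 °C, formazan dissolved in DMSO, and A570 read. Viability = (At/As) × 100% against solvent control.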

[24] = test system: A549; assay: Antimigratory activity against human A549 cells after 48 hrs by wound healing assay; assay type: functional, cell-based
Outline: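 Scratch assay: cells seeded at 1 × 10⁴ per well and grown 24 h, then the monolayer was scratched with a pipette tip. Cells were then cultured 48 h in fresh medium with 1% FBS and graded compound concentrations. Wound closure was photographed under an inverted microscope. Run at least three times; mean ± SD.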

[25] = molecular target: T1, Lysine-specific histone demethylase 1A; assay: Reversible inhibition of recombinant LSD1 (unknown origin) assessed as recovery of enzyme activity at 40 uM measured 1 hr after 80-fold dilution
Outline: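 Dilution assay: 2.5 µg recombinant LSD1 was preincubated 1 h at 25 °C with 40 µM compound, 1.6 µM GSK2879552 or DMSO. Aliquots were then diluted 80-fold into HRP-coupled assay solution with substrate and compared with undiluted mixtures to assess recovery of LSD1 activity.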

[26] = molecular target: T1, Lysine-specific histone demethylase 1A; assay: Competitive inhibition of recombinant LSD1 (unknown origin) up to 1.25 uM using H3K4me2 as substrate in presence of FAD by Lineweaver-Burk plot analysis
[27] = molecular target: T1, Lysine-specific histone demethylase 1A; details: 1.6 uM

c1ccc([C@@H]2C[C@H]2NC2CCNCC2)cc1 (racemic) was tested, and the Activity [1] was “Active”, the Activity [2] was “Active” and the Activity [3] was “inactive”. The inhibition [4] was “Dose-dependent effect”, the inhibition [5] was “Active” and the Activity [6] was “Active”. For the same compound, the Activity [7] was “Active”, the inhibition [8] was “Dose-dependent effect” and the inhibition [9] was “Active”. The inhibition [10] was “Active”, the inhibition [11] was “Active” and the inhibition [12] was “inactive”. The inhibition [13] was “Dose-dependent effect” and the Activity [14] was “Active”.
NNc1cc(-c2ccccc2)nc2nc(SCc3ccccc3)nn12 showed an IC50 [15] greater than 50 µM.
For Cc1cc(N(C)CCN(C)C)n2nc(SCc3ccccc3)nc2n1, the IC50 [15] was greater than 50 µM.
In the case of C/C(=N\NC(=O)c1cccc(S(=O)(=O)N2CCOCC2)c1)c1cc(Cl)ccc1O, the IC50 [15] is reported as 0.0243 µM.
With Cc1cc(NN)n2nc(SCc3ccccc3)nc2n1 the IC50 [15] was 0.882 µM, the Activity [1] was “Active” and the Activity [2] was “Active”. For the same compound, the Activity [3] was “inactive”, the inhibition [4] was “Dose-dependent effect” and the inhibition at 10 µM [16] was 36%. The Activity [6] was “Active”, the Activity [7] was “Active” and the inhibition [17] was “Dose-dependent effect”. For the same compound, the T [18] was 52 °C, the inhibition at 1 µM [19] was 21% and the inhibition at 1 µM [20] was 15%. For the same compound, the inhibition at 10 µM [21] was 43%, the inhibition [8] was “Dose-dependent effect” and the inhibition [22] was “Active”. The IC50 [23] was greater than 50 µM, the Activity [24] was “Dose-dependent effect” and the inhibition [13] was “Dose-dependent effect”. The Activity [14] was “Active”, the inhibition [25] was “Active” and the inhibition [26] was “Active”.
With Cc1cc(N2CCCC(N)C2)n2nc(SCc3ccccc3)nc2n1 (stereo not drawn) the IC50 [15] was greater than 50 µM.
Cc1cc(NN)n2nc(SCc3cccc4ccccc34)nc2n1 was tested, and the IC50 [15] was greater than 50 µM.
With O=C(O)c1ccc(CN2CCC(CN[C@@H]3C[C@H]3c3ccccc3)CC2)cc1 the inhibition [27] was “Active”.
Work on Cc1cc(N2CCCC(NC(=O)OC(C)(C)C)C2)n2nc(SCc3ccccc3)nc2n1 (stereo not drawn) yielded an IC50 [15] greater than 50 µM.
Cc1cc(NCCN)n2nc(SCc3ccccc3)nc2n1 gave an IC50 [15] greater than 50 µM.
Cc1cc(NN)n2ncnc2n1 was tested, and the IC50 [15] was greater than 50 µM, the inhibition [4] was “inactive” and the inhibition [17] was “inactive”. The Activity [18] was “inactive”, the inhibition [8] was “inactive” and the inhibition [12] was “inactive”. For the same compound, the inhibition [13] was “inactive”.
Compound Cc1cc(N)n2nc(SCc3ccccc3)nc2n1 has an IC50 [15] greater than 50 µM.
For CNCCN(C)c1cc(C)nc2nc(SCc3ccccc3)nn12, the IC50 [15] was greater than 50 µM.
Cc1cc(NCCOCCOCCN)n2nc(SCc3ccccc3)nc2n1 was tested, and the IC50 [15] was greater than 50 µM.
